According to paper PMC5816979 (Biochemistry, 2017):

What was measured:
Assay type in all cases: binding
[1] = target: T1, P450cam (cytochrome P450cam), WT (Pseudomonas putida, UniProt P00183, C335A); experiment: constant-volume visible difference spectrophotometric titration
T1 sequence (P00183 2-415 C335A): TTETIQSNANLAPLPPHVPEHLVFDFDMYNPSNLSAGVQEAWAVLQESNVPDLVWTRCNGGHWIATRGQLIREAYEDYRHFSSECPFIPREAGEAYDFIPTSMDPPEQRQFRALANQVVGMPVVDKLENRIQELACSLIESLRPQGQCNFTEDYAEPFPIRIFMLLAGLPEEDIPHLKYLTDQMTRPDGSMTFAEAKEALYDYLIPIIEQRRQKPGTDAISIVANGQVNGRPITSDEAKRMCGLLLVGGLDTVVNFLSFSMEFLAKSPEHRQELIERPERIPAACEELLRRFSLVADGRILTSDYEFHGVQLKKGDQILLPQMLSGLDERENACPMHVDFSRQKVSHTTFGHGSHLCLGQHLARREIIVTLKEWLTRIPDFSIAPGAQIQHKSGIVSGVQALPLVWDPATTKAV
Method in brief: (§1)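 Substrate-bound protein solution was exchanged into substrate-free solution at the same protein concentration, and visible difference spectra were recorded. KD was obtained by fitting to a single-site binding model. This method applied to the camphor-analogue test compounds.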

[2] = target: T2, P450cam (cytochrome P450cam), WT (Pseudomonas putida, UniProt P00183, C335A/Y97F); experiment: as above
T2 sequence (P00183 2-415 Y97F/C335A): T1 sequence (P00183 2-415 C335A)
Method in brief: as §1

[3] = target: T2, P450cam (cytochrome P450cam), WT; experiment: visible spectrophotometric titration
[4] = target: T1, P450cam (cytochrome P450cam), WT; experiment: visible spectrophotometric titration

Compound | Kd [1] [µM] | Kd [2] [µM] | Kd [3] [µM] | Kd [4] [µM]
CC1(C)C2CCC1(C)C(O)C2 (racemic) [isoborneol] | 10.9 ± 3.4 | 1.2 ± 0.3 | – | –
CC12CCC(CC1)C2(C)C [camphane] | 18.7 ± 2.5 | 10.7 ± 3.3 | – | –
CC1(C)[C@@H]2CC[C@@]1(C)C(=O)C2 [d-camphor] | – | – | 3.5 ± 0.6 | 1.8 ± 0.8
